Data on four compounds can be found in ChEMBL document CHEMBL4270555, “Synthesis and biological evaluation of magnolol derivatives as melatonergic receptor agonists with potential use in depression” (Eur J Med Chem, 2018).

Series [1] is described as follows: Retention time of the compound by UPLC-IT-TOF-MS analysis. Type of series: physicochemical. An outline of the steps:
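Retention on C18 column (100 × 2.1 mm, 1.8 µm) at 30 °C; mobile phase A 0.05% formic acid in water, B 0.05% formic acid in acetonitrile, 0.2 mL/min, linear 5–100% B over 0–18.0 min; IT-TOF-MS detection in positive and negative modes.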

Series [2] in a line: Drug level in Sprague-Dawley rat urine treated with Magnolol-4'-O-beta-D-glucopyranoside at 100 mg/kg, po by UPLC-IT-TOF-MS analysis. The class given is ADME, organism-based. As to conditions: in vivo. The essentials:
(§1)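 Rats (n = 6) housed in metabolic cages received 100.0 mg/kg orally; controls received 0.5% CMC-Na. Plasma, urine and faeces were collected and analyzed by LC-IT-TOF-MS on a C18 column at 30 °C. Gradient 5–100% acetonitrile with 0.05% formic acid over 18 min at 0.2 mL/min; positive and negative ion MS/MS.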

Series [3] can be described thus: Drug level in Sprague-Dawley rat feces treated with Magnolol-4'-O-beta-D-glucopyranoside at 100 mg/kg, po by UPLC-IT-TOF-MS analysis. As to conditions: in vivo. The class given is ADME, organism-based. An outline of the steps: as §1
A short description of series [4]: Drug level in Sprague-Dawley rat plasma treated with Magnolol-4'-O-beta-D-glucopyranoside at 100 mg/kg, po by UPLC-IT-TOF-MS analysis. Type of series: ADME, organism-based. As to conditions: in vivo. The essentials:
as §1

In series [5] the test system is Mus musculus. Briefly: Antidepressant activity in Kunming mouse assessed as decrease in immobility time at 20 mg/kg, po by tail suspension test. The class given is functional, organism-based. The essentials: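 Male Kunming mice (18–20 g), dosed orally and tested acoustically and visually isolated. Each was suspended 50 cm above a wooden box by tape placed about 1 cm from the tail tip for 6 min. Immobility (s) over the last 4 min was recorded automatically by video tracking; n = 10, mean ± SEM vs vehicle.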

Series [6] has as its system Mus musculus. Put plainly: Antidepressant activity in Kunming mouse assessed as decrease in immobility duration at 20 mg/kg, po by forced swim test. The class given is functional, organism-based. An outline of the steps:
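Male Kunming mice (18–20 g), group-housed at 22 ± 2 °C on a 12 h light/dark cycle, dosed orally. Each mouse was placed in a glass cylinder (25 cm high, 15 cm diameter) holding 10 cm of water at 25 ± 1 °C and made to swim for 6 min. Immobility over the last 4 min was scored automatically by video tracking; n = 10, mean ± SEM vs vehicle.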

For series [7], the target named is T1, Melatonin receptor type 1B (Homo sapiens) (UniProt P49286).
T1 sequence (whole entry): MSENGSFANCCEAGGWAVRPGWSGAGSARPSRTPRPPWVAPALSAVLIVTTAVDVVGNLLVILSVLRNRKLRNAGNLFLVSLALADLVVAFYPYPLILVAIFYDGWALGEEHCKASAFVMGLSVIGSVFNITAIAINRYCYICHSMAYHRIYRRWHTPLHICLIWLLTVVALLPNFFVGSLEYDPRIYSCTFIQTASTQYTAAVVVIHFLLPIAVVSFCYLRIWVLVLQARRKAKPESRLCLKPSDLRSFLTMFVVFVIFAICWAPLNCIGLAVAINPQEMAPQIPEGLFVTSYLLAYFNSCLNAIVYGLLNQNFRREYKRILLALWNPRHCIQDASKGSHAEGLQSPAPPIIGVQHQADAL
Briefly: Potency index, ratio of compound effect to magnolol effect for human MT2 receptor. The class given is functional.

Series [8] has as its target Melatonin receptor type 1A (Homo sapiens, UniProt P48039). Put plainly: Agonist activity at human MT1 receptor expressed in HEK293 cells at 1 mM after 24 hrs by Fluo-8 dye-based calcium assay relative to control. Type of series: functional, cell-based. The essentials: (§2)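 Fluo-8 calcium assay in HEK293 cells stably expressing human MT1 or MT2, seeded 4×10^4/well and incubated 24 h. Compounds tested at 1.00 mM, agomelatine positive control at 3.33 µM; fluorescence at ex 485/em 525 nm. Agonism expressed as mean ± SD, n = 3.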

Series [9] deals with T1, Melatonin receptor type 1B (Homo sapiens). Briefly: Agonist activity at human MT2 receptor expressed in HEK293 cells at 1 mM after 24 hrs by Fluo-8 dye-based calcium assay relative to control. Type of series: functional, cell-based. An outline of the steps: as §2

Active and inactive are the calls of the source. No cut-off for these calls is given here.

Sequence of Melatonin receptor type 1A (P48039 whole entry): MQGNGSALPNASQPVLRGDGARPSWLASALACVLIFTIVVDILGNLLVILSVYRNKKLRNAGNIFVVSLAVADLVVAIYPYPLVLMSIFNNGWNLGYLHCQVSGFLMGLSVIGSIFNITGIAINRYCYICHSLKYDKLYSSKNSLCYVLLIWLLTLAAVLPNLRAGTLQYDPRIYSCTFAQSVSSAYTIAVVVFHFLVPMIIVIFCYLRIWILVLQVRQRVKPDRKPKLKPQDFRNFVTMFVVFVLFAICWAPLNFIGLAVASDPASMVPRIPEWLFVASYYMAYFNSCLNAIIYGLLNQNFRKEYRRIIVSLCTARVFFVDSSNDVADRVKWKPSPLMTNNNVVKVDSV

As for `C=CCc1ccc(OC)c(-c2cc(CC=C)ccc2O[C@@H]2O[C@H](CO)[C@@H](O)[C@H](O)[C@H]2O)c1`, the Retention_time in series [1] is on record as 11.32 min. The Drug metabolism result in series [2], in series [3] and in series [4] was “Metabolite_Detected” in each case.

In the case of `COc1ccc2cccc(CCNC(C)=O)c2c1`, the outcome in series [5] was Active.

As for `CNCCC(Oc1ccc(C(F)(F)F)cc1)c1ccccc1` (stereo not given), the result in series [5] and in series [6] was Active.

As to `C=CCc1ccc(O)c(-c2cc(CC=C)ccc2O[C@@H]2O[C@H](CO)[C@@H](OC(C)=O)[C@H](OC(C)=O)[C@H]2O)c1`, the Ratio in series [7] fell in the range of 3.5 to 4.5. The values for the Activity in series [8] and in [9] were 31% and 89%, respectively.
